{
  "source": "ChEMBL document CHEMBL4373650",
  "about": "“Synthesis, conformational preferences, and biological activity of conformational analogues of the microtubule-stabilizing agents, (-)-zampanolide and (-)-dactylolide” (Medchemcomm, 2019)",
  "key": {"[1]": {"target": "T1, Tubulin (Homo sapiens) (UniProt P68371+Q9H4B7+P0DPH7+P68366+Q13509+Q71U36+P04350+Q3ZCM7+P07437+P68363+Q9BQE3+Q6PEY2+Q13885+Q9BVA1+Q9BUF5)", "experiment": "Induction of microtubule stabilization in human PC3 cells assessed as inhibition of cell growth incubated for 72 hrs by Celltiter reagent-based assay", "how_it_was_run": "(§1)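 Cells kept in DMEM with 10% fetal bovine serum. Exposed to serial dilutions of each compound for 3 days, then growth read with CellTiter reagent and GI50 determined. Each compound first run as a 10-dose dilution series, then as narrower replicate 6-dose series, each a separate experiment.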"}, "[2]": {"target": "T1, Tubulin (Homo sapiens)", "experiment": "Induction of microtubule stabilization in human A549 cells assessed as inhibition of cell growth incubated for 72 hrs by Celltiter reagent-based assay", "how_it_was_run": "as §1"}, "[3]": {"target": "T1, Tubulin (Homo sapiens)", "experiment": "Induction of microtubule stabilization in human 1A9 cells assessed as inhibition of cell growth incubated for 72 hrs by Celltiter reagent-based assay", "how_it_was_run": "as §1"}},
  "data": [
    {"smiles": "C=C1C[C@@H]2C/C=C/C(=O)C/C(C)=C\\C=C\\C(=O)O[C@H](C=O)C/C(C)=C/[C@H](C1)O2", "values": [
      {"measurement": "GI50", "setting": "[1]", "result": 460, "unit": "nM"},
      {"measurement": "GI50", "setting": "[2]", "result": 950, "unit": "nM"},
      {"measurement": "GI50", "setting": "[3]", "result": 620, "unit": "nM"}
    ]},
    {"smiles": "C/C1=C/C=C/C(=O)O[C@H](CO)C/C=C/[C@@H]2CCC[C@H](C/C=C/C(=O)C1)O2", "values": [
      {"measurement": "GI50", "setting": "[1]", "result": "> 30000", "unit": "nM"},
      {"measurement": "GI50", "setting": "[2]", "result": "> 30000", "unit": "nM"},
      {"measurement": "GI50", "setting": "[3]", "result": "> 30000", "unit": "nM"}
    ]},
    {"smiles": "C=C1C[C@@H]2C/C=C/C(=O)C/C(C)=C\\C=C\\C(=O)O[C@H]([C@H](O)NC(=O)/C=C\\C=C\\C)C/C(C)=C/[C@H](C1)O2", "values": [
      {"measurement": "GI50", "setting": "[1]", "result": 3.2, "unit": "nM"},
      {"measurement": "GI50", "setting": "[2]", "result": 5.2, "unit": "nM"},
      {"measurement": "GI50", "setting": "[3]", "result": 2.1, "unit": "nM"}
    ]},
    {"smiles": "C/C1=C/C=C/C(=O)O[C@H](C=O)C/C=C/[C@@H]2CCC[C@H](C/C=C/C(=O)C1)O2", "values": [
      {"measurement": "GI50", "setting": "[1]", "result": "> 30000", "unit": "nM"},
      {"measurement": "GI50", "setting": "[2]", "result": "> 30000", "unit": "nM"},
      {"measurement": "GI50", "setting": "[3]", "result": "> 30000", "unit": "nM"}
    ]},
    {"smiles": "C/C=C/C=C\\C(=O)NC(O)[C@@H]1C/C=C/[C@@H]2CCC[C@H](C/C=C/C(=O)C/C(C)=C\\C=C\\C(=O)O1)O2", "note": "(stereo partly drawn)", "values": [
      {"measurement": "GI50", "setting": "[1]", "result": 56, "unit": "nM"},
      {"measurement": "GI50", "setting": "[2]", "result": 180, "unit": "nM"},
      {"measurement": "GI50", "setting": "[3]", "result": 120, "unit": "nM"}
    ]},
    {"smiles": "CC(=O)O[C@H]1C(=O)[C@@]2(C)[C@H]([C@H](OC(=O)c3ccccc3)[C@]3(O)C[C@H](OC(=O)[C@H](O)[C@@H](NC(=O)c4ccccc4)c4ccccc4)C(C)=C1C3(C)C)[C@]1(OC(C)=O)CO[C@@H]1C[C@@H]2O", "values": [
      {"measurement": "GI50", "setting": "[1]", "result": 4.6, "unit": "nM"},
      {"measurement": "GI50", "setting": "[2]", "result": 6, "unit": "nM"},
      {"measurement": "GI50", "setting": "[3]", "result": 5.2, "unit": "nM"}
    ]}
  ]
}
